Assay [1] is described as follows: Antioxidant activity assessed as luminol-dependent chemiluminescence at 100 uM relative to control. It counts as functional. The procedure, abridged:
(§1)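 Chemiluminescence run in 1 ml PBS with 0.1 mM luminol and 0.06 mM NaOCl to generate ClO⁻. Compound at several concentrations up to 10^-4 mol/L, or buffer for controls. CL recorded every 50 ms after NaOCl addition in flash mode. Scavenger index (CL-SI) expressed relative to the buffer control, set at 100%.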

The nature of assay [2]: Antioxidant activity assessed as luminol-dependent chemiluminescence at 1 uM. It counts as functional. The procedure, abridged:
as §1

A further assay concerns HUVEC. As to the kind of experiment: Cytoprotective activity against linoleic acid hydroperoxide-induced toxicity in HUVEC cells after 3 hrs. The note with it: Homo sapiens. In kind it is functional, cell-based.
Assay [3] can be described thus: Antioxidant activity assessed as decrease in luminol-dependent chemiluminescence's scavenger index. It counts as functional. In outline: as §1
In another assay the test system is EJ. Kind of assay: Cytotoxicity against human EJ cells. It counts as functional, cell-based.
The test system of the next assay is HL-60. As to the kind of experiment: Cytotoxicity against human HL60 cells. It counts as functional, cell-based.

Molecules are shown by their SMILES. Calls of active or inactive are those of the source. The rule behind the calls is not given here.

For `CCOC(=O)C(C(C)=O)C(c1ccc(C(=O)O)cc1)c1c(O)c2ccccc2oc1=O` (stereo not given), in assay [1], the result was Active.
Consider `CCOC(=O)C(C(C)=O)C(c1ccc(O)cc1)c1c(O)c2ccccc2oc1=O` (stereo not given), for which the result in assay [1] and in assay [2] was Active.
Regarding `O=c1ccc2cc(O)c(O)cc2o1`, the result in the assay on HUVEC was Active.
On to `CCOC(=O)C(C(C)=O)C(c1cc(OC)c(OC)c(OC)c1)c1c(O)c2ccccc2oc1=O` (stereo not given), for which the result in assay [1] was Active. Besides, in assay [3], the Activity result was “Dose-dependent effect”.
Consider `CCOC(=O)C(C(C)=O)C(c1cccc([N+](=O)[O-])c1)c1c(O)c2ccccc2oc1=O` (stereo not given), for which the Activity in assay [1] was 7%; in assay [3], “Dose-dependent effect”. In addition, the result with EJ and with HL-60 was Active.

The values are drawn from ChEMBL document CHEMBL1152475, “Investigation of the antioxidant properties of some new 4-hydroxycoumarin derivatives” (Eur J Med Chem, 2009).
